In ChEMBL document CHEMBL3352402, “Pharmacological evaluation and docking studies of α,β-unsaturated carbonyl based synthetic compounds as inhibitors of secretory phospholipase A₂, cyclooxygenases, lipoxygenase and proinflammatory cytokines” (Bioorg Med Chem, 2014):
pIC50: −log10 of the molar value. Activity calls are given as the source filed them. No cut-off for these calls is given here.

Assays:
[1] = Inhibition of sPLA2-V (unknown origin) using substrate 1,2-bis(heptanoylthio)-glycerophosphocholine by Ellman's method based photometric assay; design: species or system Homo sapiens
[2] = target: T1, Prostaglandin G/H synthase 1 (Ovis aries, UniProt P05979); test: Inhibition of ovine COX1 using arachidonic acid substrate assessed as PGE2 production ELISA method after 2 mins
T1 sequence (P05979 whole entry): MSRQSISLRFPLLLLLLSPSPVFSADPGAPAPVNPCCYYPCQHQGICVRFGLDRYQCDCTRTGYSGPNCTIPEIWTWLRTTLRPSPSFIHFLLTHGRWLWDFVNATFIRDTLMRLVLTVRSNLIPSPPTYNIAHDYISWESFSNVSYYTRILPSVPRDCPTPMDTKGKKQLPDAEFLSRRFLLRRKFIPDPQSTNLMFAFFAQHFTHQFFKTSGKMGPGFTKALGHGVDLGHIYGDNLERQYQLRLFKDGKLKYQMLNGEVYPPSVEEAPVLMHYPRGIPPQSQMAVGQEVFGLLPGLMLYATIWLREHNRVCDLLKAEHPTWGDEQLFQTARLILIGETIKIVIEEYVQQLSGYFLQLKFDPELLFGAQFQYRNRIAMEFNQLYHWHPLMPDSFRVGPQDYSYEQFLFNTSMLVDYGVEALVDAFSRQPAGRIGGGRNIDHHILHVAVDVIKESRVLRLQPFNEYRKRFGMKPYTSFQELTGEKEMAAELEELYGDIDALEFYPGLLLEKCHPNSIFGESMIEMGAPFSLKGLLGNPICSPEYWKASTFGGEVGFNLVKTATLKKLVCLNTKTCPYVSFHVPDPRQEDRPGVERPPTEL

[3] = target: T2, Prostaglandin G/H synthase 2 (Homo sapiens, UniProt P35354); test: Inhibition of human recombinant COX2 using arachidonic acid substrate assessed as PGE2 production ELISA method after 2 mins
T2 sequence (P35354 whole entry): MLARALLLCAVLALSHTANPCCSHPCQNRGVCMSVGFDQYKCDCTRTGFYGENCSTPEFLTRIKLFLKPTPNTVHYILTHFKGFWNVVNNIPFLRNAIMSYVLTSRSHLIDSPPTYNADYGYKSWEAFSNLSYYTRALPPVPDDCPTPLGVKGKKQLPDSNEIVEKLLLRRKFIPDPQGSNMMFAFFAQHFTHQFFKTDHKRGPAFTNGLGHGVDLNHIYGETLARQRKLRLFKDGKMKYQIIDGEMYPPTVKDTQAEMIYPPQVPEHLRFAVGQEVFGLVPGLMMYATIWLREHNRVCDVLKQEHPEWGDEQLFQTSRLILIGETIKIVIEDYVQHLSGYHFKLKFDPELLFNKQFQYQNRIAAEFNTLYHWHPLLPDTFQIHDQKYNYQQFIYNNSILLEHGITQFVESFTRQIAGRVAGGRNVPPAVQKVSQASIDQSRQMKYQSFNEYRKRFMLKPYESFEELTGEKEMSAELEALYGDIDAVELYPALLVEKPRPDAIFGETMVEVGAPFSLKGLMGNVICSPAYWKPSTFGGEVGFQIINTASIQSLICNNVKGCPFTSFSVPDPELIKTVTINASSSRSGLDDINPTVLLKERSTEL

Lipoxygenase = Lipoxygenase (Glycine max, UniProt Q39829); test: Inhibition of soybean lipoxygenase after 5 mins by colorimetric assay
How it was run: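 Purified soybean lipoxygenase resuspended in 0.1 M Tris-HCl, pH 7. Enzyme plus test sample was started with substrate (dissolved in KOH, diluted to 1 mM) at room temperature for 5 min. Chromogen was added for 5 min to stop the reaction, then absorbance read at 490 nm. Activity is relative to enzyme plus substrate alone.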

RAW264.7 [4] = test: Inhibition of TNFalpha expression in mouse RAW264.7 cells at 10 uM per-treated with compound for 2 hrs before LPS challenge for 22 hrs by ELISA method; type: functional
RAW264.7 [5] = test: Inhibition of IL6 release in mouse RAW264.7 cells at 10 uM per-treated with compound for 2 hrs before LPS challenge for 22 hrs by ELISA method; type: functional
How it was run: (§1)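 RAW 264.7 macrophages grown in DMEM with 10% heat-inactivated FBS and 1% Pen Strep, 37°C, 5% CO2. Pretreated 2 h with compound (10 µM) or vehicle, then LPS (0.5 µg/ml, in PBS) 22 h. Medium was centrifuged and cytokine measured by mouse ELISA. Levels were normalized to total protein of the cell pellet and expressed as percent of LPS control. Triplicates, mean ± SEM.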

RAW264.7 [6] = test: Immunostimulatory activity in mouse RAW264.7 cells assessed as stimulation of IL6 release at 10 uM per-treated with compound for 2 hrs before LPS challenge for 22 hrs by ELISA method; type: functional, cell-based; how it was run: as §1

SMILES | pIC50 [1] | pIC50 [2] | pIC50 [3] | pIC50 (Lipoxygenase) | inhibition at 10 µM (RAW264.7 [4]) [%] | inhibition at 10 µM (RAW264.7 [5]) [%] | Activity (RAW264.7 [6])
CN1C/C(=C\c2ccc(N3CCCC3)cc2)C(=O)/C(=C/c2ccc(N3CCCC3)cc2)C1 | 4.95 | 4.16 | < 4.00 | – | – | – | –
CC(Cc1ccc(O)c(O)c1)C(C)Cc1ccc(O)c(O)c1 (stereo not drawn) [NORDIHYDROGUAIARETIC ACID] | – | – | – | 5.03 | – | – | –
CN(C)c1ccc(/C=C2\Cc3ccccc3C2=O)c([N+](=O)[O-])c1 | 4.55 | 5.00 | 4.83 | – | – | – | –
O=C(/C=C/c1ccc(N2CCCC2)cc1)/C=C/c1ccc(N2CCCC2)cc1 | 4.53 | 4.31 | 4.16 | – | – | – | –
O=C1/C(=C/c2ccc(N3CCCC3)cc2)CN(Cc2ccccc2)C/C1=C\c1ccc(N2CCCC2)cc1 | 4.72 | 4.29 | 4.24 | – | – | – | –
CCOC(OCC)c1ccc(/C=C2\COC/C(=C\c3ccc(C(OCC)OCC)cc3)C2=O)cc1 | 5.06 | – | 4.95 | 4.04 | 73 | – | –
O=C1/C(=C/c2ccc(N3CCCC3)cc2)COC/C1=C\c1ccc(N2CCCC2)cc1 | 4.82 | 4.40 | < 4.00 | – | – | – | –
CN(C)c1ccc(/C=C/C(=O)C2CCc3ccccc3C2=O)c([N+](=O)[O-])c1 (stereo not drawn) | 4.65 | 4.53 | 4.42 | 3.80 | – | – | –
CCOC(OCC)c1ccc(/C=C2\CC/C(=C\c3ccc(C(OCC)OCC)cc3)C2=O)cc1 | – | – | 4.83 | – | – | – | –
CN(C)c1ccc(/C=C2/CCC/C(=C\c3ccc(N(C)C)cc3[N+](=O)[O-])C2=O)c([N+](=O)[O-])c1 | 4.95 | 6.38 | < 4.00 | 4.53 | – | – | –
CCOC(OCC)c1ccc(/C=C2\CN(Cc3ccccc3)C/C(=C\c3ccc(C(OCC)OCC)cc3)C2=O)cc1 | 4.75 | 5.50 | < 4.00 | – | – | – | –
CCOC(OCC)c1ccc(/C=C2\CCC/C(=C\c3ccc(C(OCC)OCC)cc3)C2=O)cc1 | 4.90 | – | 4.76 | 4.08 | – | – | –
CCOC(OCC)c1ccc(/C=C2\CNC/C(=C\c3ccc(C(OCC)OCC)cc3)C2=O)cc1 | 5.15 | – | 4.56 | 4.05 | 91 | 91 | –
CN(C)c1ccc(/C=C2\CCc3ccccc3C2=O)c([N+](=O)[O-])c1 | 4.43 | 4.67 | 4.55 | – | – | – | Active
CN(C)c1ccc(/C=C2\CN(Cc3ccccc3)C/C(=C\c3ccc(N(C)C)cc3[N+](=O)[O-])C2=O)c([N+](=O)[O-])c1 | 4.82 | 4.84 | 4.72 | 3.68 | – | – | –
CCOC(OCC)c1ccc(/C=C/C(=O)/C=C/c2ccc(C(OCC)OCC)cc2)cc1 | 4.72 | 5.49 | 4.50 | 3.68 | – | 76 | –
